In paper PMC6767012 (Clinical Pharmacology in Drug Development, 2018):
Where two headings read alike, the source gives them in different places.

Columns and labels:
[1] = single oral 180-mg dose, healthy subjects; cited from earlier work
ALK+ NSCLC = conditions: 180 mg orally once daily with 7-day lead-in at 90 mg; crizotinib-refractory ALK+ NSCLC; cited from earlier work
CYP2C8 and CYP3A4 = conditions: human liver microsomes and hepatocytes; cited from earlier work
[2] = type: in vivo, human; conditions: single oral 180 mg; for Effect of high-fat meal on total exposure (AUC): fed vs fasted; for Reduction of Cmax under fed versus fasted conditions: high-fat meal; for half-life: t1/2 (terminal elimination half-life)
ALK resistance mutations = conditions: nonclinical studies; cited from earlier work
[3] = cited from earlier work
[4] = Food effect study: safety and tolerability; type: in vivo, human; conditions: for Incidence of treatment-emergent adverse events (TEAEs): single oral 180 mg, healthy subjects
Outline: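 Phase 1, single-centre, randomised, open-label, 2-period, 2-sequence crossover in healthy nonsmoking adults aged 18–55, BMI 18–30 kg/m2, at least 50 kg. Single morning oral dose (2 × 90-mg tablets) with about 240 mL water, after an overnight fast of at least 10 h, or with a standardised high-fat meal 30 ± 5 min before dosing. Washout at least 16 days. Adverse events were tracked until 7 days after the last dose, alongside vital signs, haematology, chemistry, urinalysis, physical exams and 12-lead ECG.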

[5] = healthy subjects; cited from earlier work
[6] = patients with advanced ALK+ NSCLC; cited from earlier work
[7] = cited from earlier work; remark: listed apart in the source

COc1cc(N2CCC(N3CCN(C)CC3)CC2)ccc1Nc1ncc(Cl)c(Nc2ccccc2P(C)(C)=O)n1 [Brigatinib]
Administered dose excreted in the feces [1]: 65% | Administered dose excreted in the urine [1]: 25% | Confirmed objective response rate (ALK+ NSCLC): 56% | Median progression-free survival (ALK+ NSCLC): 16.7 months | Metabolizing enzymes (CYP2C8 and CYP3A4): cytochrome P450 (CYP)2C8 and CYP3A4 | Effect of high-fat meal on total exposure (AUC) [2]: no effect | Effect of high-fat meal on total exposure (AUC) ([2]; listed as brigatinib): similar | Reduction of Cmax under fed versus fasted conditions [2]: 13% | Reduction of Cmax under fed versus fasted conditions ([2]; listed as brigatinib): approximately 13% | Cmax ([2]; human, plasma, po, 180 mg, Geometric mean (% CV), fasted, N = 21): 701 ng/mL | Cmax ([2]; human, plasma, po, 180 mg, Geometric mean (% CV), fed (high-fat meal), N = 24): 605 ng/mL | Cmax ([2]; human, plasma, po, 180 mg, Mean (SD), fed (high-fat meal), healthy subjects, N = 24): 622 ng/mL | Tmax ([2]; human, plasma, po, 180 mg, Tmax, Median (minimum-maximum), fed (high-fat meal), N = 24): 5 h | half-life ([2]; human, plasma, po, 180 mg, Mean (SD), fasted, N = 21): 31 h | half-life ([2]; human, plasma, po, 180 mg, Mean (SD), fed (high-fat meal), N = 24): 31.1 h | Activity against all ALK resistance mutations tested (ALK resistance mutations): potent activity | Steady-state systemic exposure versus dose ([3]; 60 mg to 240 mg once daily): dose proportional | Geometric mean apparent oral clearance at steady-state ([3]; 180 mg orally once daily): 10.6 L/h | Mean plasma elimination half-life ([3]; 180 mg orally once daily): 25 h | Subjects with cough ([4]; fasted): 24% | Subjects with headache ([4]; fasted): 14% | Subjects with nausea ([4]; fasted): 14% | Subjects with somnolence ([4]; fasted): 14% | Abnormalities in laboratory findings, vital signs, ECGs, or physical examination ([4]; fasted and fed): no clinically significant abnormalities | Deaths or serious TEAEs ([4]; fasted and fed): No deaths or serious TEAEs | Intensity of TEAEs ([4]; fasted and fed): mild | Incidence of treatment-emergent adverse events (TEAEs) ([4]; fasted): 48% | Subjects with headache ([4]; fed): 4% | Subjects with nausea ([4]; fed): 4% | Subjects with somnolence ([4]; fed): 4% | Incidence of treatment-emergent adverse events (TEAEs) ([4]; fed (high-fat meal)): 46%

C[C@@H](Oc1cc(-c2cnn(C3CCNCC3)c2)cnc1N)c1c(Cl)ccc(F)c1Cl [Crizotinib]
Decrease of exposure (both Cmax and AUC) following a high-fat meal [5]: 14%

Cc1cc(Nc2ncc(Cl)c(Nc3ccccc3S(=O)(=O)C(C)C)n2)c(OC(C)C)cc1C1CCNCC1 [ceritinib]
Cmax and AUC0–24 of 450 mg taken with food versus 750 mg fasted [6]: comparable | Incidence of gastrointestinal toxicities, 450 mg with food versus 750 mg fasted [6]: lower incidence | Effect of food on exposure [7]: increases exposure
